Assay results published in ChEMBL document CHEMBL4004800, “Thiol-Based Probe for Electrophilic Natural Products Reveals That Most of the Ammosamides Are Artifacts” (J Nat Prod, 2017).
Activity calls are given as the source filed them. No cut-off for these calls is given here.

Experiments:
Escherichia coli = test: Antibacterial activity against Escherichia coli MG1655 at 10 ug after 48 hrs by disk diffusion method; format: functional; details: K-12 substr. MG1655
Procedure, shortened: (§1)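 Kirby–Bauer disk diffusion on LB agar swabbed with inocula from 24 h LB (pH 7.0) precultures grown at rt, 200 rpm. Each 6 mm paper disc carried 10 μg compound, applied as […] in MeOH and dried before placement. Controls were MeOH (10 μL) as negative and ciprofloxacin 5 μg as positive. Plates were incubated 48 h.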

HCT-116 [1] = test: Cytotoxicity against human HCT116 cells assessed as growth inhibition at 78.125 ug/ml by MTS assay relative to control; format: functional; details: read-out: GI
HCT-116 [2] = test: Cytotoxicity against human HCT116 cells assessed as growth inhibition by MTS assay; format: functional, cell-based
Procedure, shortened: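 HCT-116 colorectal cells, cultured as in earlier work, were tested by colorimetric MTS assay. Compounds were supplied in DMSO from a 10 mg mL⁻¹ stock. IC50 came from a four-parameter sigmoidal fit, and values are averages of three measurements. Controls were DMSO (negative) and etoposide (positive, 4 mg mL⁻¹ stock in DMSO).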

HCC44 = test: Cytotoxicity against human HCC44 cells; format: functional, cell-based
[3] = Drug metabolism assessed as compound formation from ammosamide C; format: physicochemical
Procedure, shortened: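 Ammosamide C TFA salt kept at rt in seawater-based A1 medium pH 10.0 (1.0 mg/500 μL; pH 6.8 control), PBS pH 10 (2.0 mg/1.0 mL), saturated NaHCO₃ pH 8.1 (2.0 mg/1.0 mL), or PBS pH 10 with 7 equiv L-cysteine. Products followed over days by analytical C18 ELSD-UV/vis-HPLC (1–60% CH₃CN, 0.1% formic acid), plus LC-HRMS for the buffer reactions.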

[4] = Stability of the compound in culture medium
Bacillus oceanisediminis = test: Antibacterial activity against Bacillus oceanisediminis CNY-977 at 10 ug after 48 hrs by disk diffusion method; format: functional; procedure, shortened: as §1
[5] = Drug metabolism assessed as half life for ammosamide B formation; format: physicochemical
[6] = Homo sapiens, HCT-116, read-out: IC50

Row | Compound | Activity (Escherichia coli) | inhibition of growth at 78.125 µg/mL (HCT-116 [1]) [%] | IC50 (HCT-116 [2]; hct-116) | IC50 (HCT-116 [2]; [6]) [µM] | other results
1 | CN1C(=S)c2cc(C(N)=O)nc3c(N)c(Cl)c(N)c1c23 | Active | 19 | Not Active | – | –
2 | CC(C)/N=C1\c2cc(C(N)=O)nc3c(N)c(Cl)c(N)c(c23)N1C | – | – | – | – | IC50 (HCC44): 1.1 µM
3 | CN1/C(=N/c2ccc(Cl)cc2)c2cc(C(N)=O)nc3c(N)c(Cl)c(N)c1c23 | – | – | – | 39 | –
4 | CC(=O)NCCSC1=[N+](C)c2c(N)c(Cl)c(N)c3nc(C(N)=O)cc1c23 | – | 26 | Not Active | – | –
5 | CCCNC1=[N+](C)c2c(N)c(Cl)c(N)c3nc(C(N)=O)cc1c23 | – | – | – | 6.8 | –
6 | COc1cc([C@@H]2c3cc4c(cc3[C@@H](O[C@@H]3O[C@@H]5CO[C@@H](C)O[C@H]5[C@H](O)[C@H]3O)[C@H]3COC(=O)[C@H]23)OCO4)cc(OC)c1O [ETOPOSIDE] | – | – | – | 0.49 to 4.9 | –
7 | CN1C(=O)c2cc(C(N)=O)nc3c(N)c(Cl)c(N)c1c23 [AMMOSAMIDE B] | Active | – | – | 29 | Drug metabolism [3]: Metabolite_Detected
8 | CNC(=O)c1cc(C(N)=O)nc2c1C(=O)C(=O)C(Cl)=C2N | – | 97 | Not Active | – | –
9 | CCCCCC/N=C1\c2cc(C(N)=O)nc3c(N)c(Cl)c(N)c(c23)N1C | – | – | – | – | IC50 (HCC44): 0.5 µM
10 | C[N+]1=Cc2cc(C(N)=O)nc3c(N)c(Cl)c(N)c1c23 | Active | – | – | 5.5 | Stability [4]: Stable; Activity (Bacillus oceanisediminis): Active; t1/2 [5]: 240 h
